Assay [1] concerns the target T1, 5-hydroxytryptamine receptor 2C (Homo sapiens, UniProt P28335).
T1 sequence (P28335 whole entry): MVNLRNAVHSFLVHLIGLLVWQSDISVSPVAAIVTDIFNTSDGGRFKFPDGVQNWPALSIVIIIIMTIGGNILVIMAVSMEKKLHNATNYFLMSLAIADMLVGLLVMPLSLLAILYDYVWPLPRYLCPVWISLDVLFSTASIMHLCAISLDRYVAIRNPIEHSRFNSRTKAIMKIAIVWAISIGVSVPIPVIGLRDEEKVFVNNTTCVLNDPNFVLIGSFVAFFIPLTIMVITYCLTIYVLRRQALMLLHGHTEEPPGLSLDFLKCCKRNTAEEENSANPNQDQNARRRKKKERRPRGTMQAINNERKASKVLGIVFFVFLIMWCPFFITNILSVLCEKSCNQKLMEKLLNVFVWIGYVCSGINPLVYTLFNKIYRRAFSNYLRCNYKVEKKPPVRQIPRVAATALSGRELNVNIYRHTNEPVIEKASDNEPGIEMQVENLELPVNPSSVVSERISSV
The experiment in a line: Displacement of [3H]5-HT from human 5HT2C receptor expressed in CHO cells. The class given is cell-based. A digest of the protocol: (§1)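 Radioligand displacement of [3H]5-HT using membranes from CHO cells (5-HT2C, 5-HT2A) or HEK293-EBNA cells (5-HT2B). Medium: 50 mM Tris-HCl pH 7.4, 4 mM CaCl2, pargyline, 0.1 mg/mL ascorbic acid. Incubated 37 C for 30 min, then vacuum-filtered on PEI-treated GF/B filters and counted by scintillation. Non-specific binding defined with 10 µM 5-HT. Ki obtained by Cheng-Prusoff.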

Assay [2] addresses T2, 5-hydroxytryptamine receptor 2A (Homo sapiens, UniProt P28223). The assay can be described thus: Displacement of [3H]5-HT from human 5HT2A receptor expressed in CHO cells. It is filed as cell-based. A digest of the protocol:
as §1
For orientation: Displacement assays read how much labelled ligand stays bound in the presence of the test substance.

The target in assay [3] is 5-hydroxytryptamine receptor 2B (Homo sapiens, UniProt P41595). The experiment in a line: Displacement of [3H]5-HT from human 5HT2B receptor expressed in HEK293-EBNA cells. It is filed as cell-based. A digest of the protocol: as §1
Assay [4] has as its target Serotonin 2 receptors; 5-HT2a & 5-HT2c (Homo sapiens) (UniProt P28223+P28335). The experiment in a line: Selectivity for human 5HT2C receptor over human 5HT2A receptor.
The next assay is filed under the species Homo sapiens. The assay can be described thus: Selectivity for human 5HT2C receptor over human 5HT2B receptor.
Assay [5] addresses T3, 5-hydroxytryptamine receptor 2C (Homo sapiens) (UniProt P28335).
T3 sequence (whole entry): T1 sequence (P28335 whole entry)
The assay can be described thus: Intrinsic activity at human 5HT2C receptor expressed in CHO cells assessed as myo-[3H]inositol turnover relative to 5-hydroxytryptamine. It is filed as functional, cell-based. Put shortly:
(§2)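 Receptor-expressing CHO cells cultured 1 day, then labelled 24 h with myo-[3H]inositol (3 µCi/mL). Cells washed, held in PBS 20 min, then PBS-LiCl 20 min, then exposed 20 min to compound in PBS-LiCl. Stopped with PCA; [3H]inositol phosphates isolated on AG1-X8 anion-exchange columns and counted. Emax expressed relative to 10 µM 5-HT (100%), derived by non-linear fitting.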

Assay [6] concerns the target T2, 5-hydroxytryptamine receptor 2A. The assay can be described thus: Intrinsic activity at human 5HT2A receptor expressed in CHO cells assessed as myo-[3H]inositol turnover relative to 5-hydroxytryptamine. The class given is functional, cell-based. A digest of the protocol: as §2
The subject of assay [7] is Rattus norvegicus. The experiment in a line: Effect on penile erection in po dosed rat. It is filed as functional. Particulars: read-out: MED. A digest of the protocol:
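Rats given compound orally and placed singly in clear cages; penile erections counted over 30 min post-dose, with testing between 13:00 and 19:00. Erection scored as pelvic thrusts, rising onto hind limbs, engorged penis and licking. MED taken as the lowest dose differing from vehicle at p < 0.05.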

Assay [8] has as its system Rattus norvegicus. The assay can be described thus: Cardiovascular effect in po dosed rat assessed as increase in mean arterial blood pressure. It is filed as functional, organism-based. Particulars: Artery. Put shortly:
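Carotid artery catheterised under pentobarbital (60 mg/kg ip). After at least 2 days of recovery, conscious rats stabilised ≥30 min in cages and then dosed orally at 3–30 mg/kg. Mean arterial blood pressure recorded via the catheter. A 5-HT2A antagonist, MDL100907, was also used.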

By Ki is commonly meant a dissociation constant, usually derived from enzyme kinetics or from competition with a known ligand. Higher therefore signals a looser hold on the target. The Emax is the size of the effect at its maximum, as opposed to the concentration needed.

Serotonin 2 receptors; 5-HT2a & 5-HT2c (Homo sapiens), sequence (P28223 whole entry, looked up, one chain of several): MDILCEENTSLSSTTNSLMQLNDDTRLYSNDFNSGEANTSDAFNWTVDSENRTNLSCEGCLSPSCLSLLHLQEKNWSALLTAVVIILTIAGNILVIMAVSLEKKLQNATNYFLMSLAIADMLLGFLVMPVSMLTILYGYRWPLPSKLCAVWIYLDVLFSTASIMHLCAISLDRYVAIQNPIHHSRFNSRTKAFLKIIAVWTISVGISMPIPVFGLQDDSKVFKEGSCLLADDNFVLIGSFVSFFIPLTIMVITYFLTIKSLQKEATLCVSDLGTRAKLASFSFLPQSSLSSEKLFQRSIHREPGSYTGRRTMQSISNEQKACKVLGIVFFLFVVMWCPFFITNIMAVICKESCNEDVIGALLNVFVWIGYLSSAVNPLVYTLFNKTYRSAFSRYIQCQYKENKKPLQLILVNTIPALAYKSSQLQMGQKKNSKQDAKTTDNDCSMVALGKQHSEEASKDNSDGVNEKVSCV
T2 sequence (P28223 whole entry): as the sequence (P28223 whole entry, looked up, one chain of several) above
5-hydroxytryptamine receptor 2B, sequence (P41595 whole entry): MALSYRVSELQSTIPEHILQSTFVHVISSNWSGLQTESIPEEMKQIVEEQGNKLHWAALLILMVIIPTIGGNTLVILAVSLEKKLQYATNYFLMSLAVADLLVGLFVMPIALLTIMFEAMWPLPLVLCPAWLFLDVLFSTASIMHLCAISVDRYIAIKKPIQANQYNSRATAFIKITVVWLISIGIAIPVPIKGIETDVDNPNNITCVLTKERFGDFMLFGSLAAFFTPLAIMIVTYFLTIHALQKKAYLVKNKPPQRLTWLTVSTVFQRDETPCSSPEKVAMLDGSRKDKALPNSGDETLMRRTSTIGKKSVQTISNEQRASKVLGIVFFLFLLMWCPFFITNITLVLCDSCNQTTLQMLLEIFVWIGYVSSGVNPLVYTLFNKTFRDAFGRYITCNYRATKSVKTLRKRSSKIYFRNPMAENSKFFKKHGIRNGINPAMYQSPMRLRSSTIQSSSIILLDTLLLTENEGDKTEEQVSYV

`O=[N+]([O-])c1ccc2c(c1Cl)CCNCC2`: the results for the Ki in assay [1], in assay [2] and in [3] were 14 nM, 51 nM and 300 nM, respectively. Moreover, the Ratio Ki in [4] amounted to 4; in the assay listed under Homo sapiens it was 21. In addition, the results for the Emax in assay [5] and in assay [6] were 86% and 38%, respectively.

As for `CN1CCc2ccc([N+](=O)[O-])c(Cl)c2CC1`, the inhibition constant (Ki) amounted to 66 nM in [1], 400 nM in assay [2] and 1000 nM in assay [3]. The Ratio Ki in [4] was 6; in the assay listed under Homo sapiens, 5. The Emax is 85% in assay [5] and 7% in [6].

In assay [3], `CCc1cc2c(ccc3cnn(C[C@H](C)N)c32)o1` showed a Ki of 2.5 nM. In addition, the Ratio Ki in assay [4] worked out at 15; in the assay filed under Homo sapiens, 2.8. Also, the minimal effective dose in the assay with Rattus norvegicus [7] came to 0.3 mg/kg. The Activity result with Rattus norvegicus [8] is “Dose-dependent effect”.

Consider `N#Cc1ccc2c(c1Cl)CCNCC2`, for which the Ki in [1] was 5.1 nM; in assay [2] it was 30 nM; in [3], 65 nM. Also, the figures for the Ratio Ki (in assay [4]; in the assay listed under Homo sapiens) were 6 and 13, respectively. The maximal effect (Emax) in [5] came out at 81%; in assay [6], 23%.

Consider `c1cc2c3c(ccc2o1)CCNCC3`, for which the inhibition constant (Ki) was 20 nM in [1], 46 nM in [2] and 90 nM in assay [3]. Further, the Ratio Ki in assay [4] came out at 2; in the assay filed under Homo sapiens it was 5. For the same molecule, the maximal effect (Emax) worked out at 82% in assay [5] and 47% in assay [6].

Turning to `Clc1ccc2c(c1Cl)CCNCC2`, the Ki in assay [1] is 8.8 nM; in [2], 93 nM; in [3], 100 nM. Also, the Ratio Ki (in [4]; in the assay listed under Homo sapiens) was 11 throughout. Also, the figures for the Emax in assay [5] and in [6] were 87% and 27%, respectively. For the same molecule, the minimal effective dose with Rattus norvegicus [7] worked out at 0.3 mg/kg.

With `Clc1c(Br)ccc2c1CCNCC2`, the results for the Ki in assay [1], in [2] and in assay [3] were 2.4 nM, 10 nM and 25 nM, respectively. Also, the Ratio Ki in [4] was 4; in the assay filed under Homo sapiens it was 10. The Emax in [5] stood at 71%; in assay [6], 32%.

With `COc1ccc2c(c1Cl)CCNCC2`, the Ki came to 20 nM in [1], 62 nM in assay [2] and 84 nM in assay [3]. Also, the Ratio Ki in [4] is 3; in the assay listed under Homo sapiens, 4. For the same molecule, the figures for the Emax in [5] and in assay [6] were 88% and 56%, respectively.

As for `CNc1ccc2c(c1Cl)CCNCC2`, the results for the Ki in assay [1], in [2] and in assay [3] were 46 nM, 90 nM and 210 nM, respectively. In addition, the Ratio Ki in [4] came out at 2; in the assay filed under Homo sapiens, 5. Further, the maximal response (Emax) was determined as 81% in assay [5] and 90% in assay [6].

For `Fc1ccc2c(c1Cl)CCNCC2`, the Ki came to 43 nM in assay [1], 130 nM in [2] and 410 nM in [3]. For the same molecule, the Ratio Ki was 3 in [4] and 10 in the assay listed under Homo sapiens. For the same molecule, the Emax in [5] was found to be 80%; in assay [6], 26%.

`c1cc2ccc3c(c2o1)CCNCC3`: the values for the inhibition constant Ki in assay [1], in assay [2] and in [3] were 23 nM, 99 nM and 34 nM, respectively. The Ratio Ki in assay [4] is 4; in the assay listed under Homo sapiens, 1. For the same molecule, the figures for the maximal effect (Emax) in assay [5] and in assay [6] were 57% and 40%, respectively.

The values are drawn from ChEMBL document CHEMBL1144676, “Synthesis and structure-activity relationships of a series of benzazepine derivatives as 5-HT2C receptor agonists” (Bioorg Med Chem, 2008).
